Reference: ChEMBL document CHEMBL4330069, “Boosting the efficacy of anti-MRSA β-lactam antibiotics via an easily accessible, non-cytotoxic and orally bioavailable FtsZ inhibitor” (Eur J Med Chem, 2019)
In brackets after ≈: the same amount, converted by molar mass.

Assays:
Staphylococcus aureus [1] = assay: Antibacterial activity against multidrug-resistant Staphylococcus aureus isolate 254 by broth microdilution assay; assay type: functional
How it was run: (§1)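 Broth microdilution MIC per CLSI guidelines against clinical MRSA isolates, for β-lactams and test compound alone and in combination. Compounds were dissolved in DMSO. Growth was read by eye, in duplicate. FIC index = FIC(compound) + FIC(drug); synergy defined as FIC index ≤0.5.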

Staphylococcus aureus [2] = assay: Antibacterial activity against multidrug-resistant Staphylococcus aureus isolate 256 by broth microdilution assay; assay type: functional; how it was run: as §1
Staphylococcus aureus [3] = assay: Antibacterial activity against multidrug-resistant Staphylococcus aureus isolate 3267 by broth microdilution assay; assay type: functional; how it was run: as §1
Staphylococcus aureus [4] = assay: Antibacterial activity against multidrug-resistant Staphylococcus aureus isolate 2895 by broth microdilution assay; assay type: functional; how it was run: as §1
Staphylococcus aureus [5] = assay: Antibacterial activity against multidrug-resistant Staphylococcus aureus isolate 1449 by broth microdilution assay; assay type: functional; how it was run: as §1
Staphylococcus aureus [6] = assay: Antibacterial activity against multidrug-resistant Staphylococcus aureus isolate 200 by broth microdilution assay; assay type: functional; how it was run: as §1
Staphylococcus aureus [7] = assay: Antibacterial activity against multidrug-resistant Staphylococcus aureus isolate 358 by broth microdilution assay; assay type: functional; how it was run: as §1
Staphylococcus aureus [8] = assay: Antibacterial activity against multidrug-resistant Staphylococcus aureus isolate 2224 by broth microdilution assay; assay type: functional; how it was run: as §1
Staphylococcus aureus [9] = assay: Antibacterial activity against multidrug-resistant Staphylococcus aureus isolate 2516 by broth microdilution assay; assay type: functional; how it was run: as §1
Staphylococcus aureus [10] = assay: Antibacterial activity against multidrug-resistant Staphylococcus aureus isolate 1717 by broth microdilution assay; assay type: functional; how it was run: as §1
Staphylococcus aureus [11] = assay: Antibacterial activity against multidrug-resistant Staphylococcus aureus isolate 2728 by broth microdilution assay; assay type: functional; how it was run: as §1
Staphylococcus aureus [12] = assay: Antibacterial activity against multidrug-resistant Staphylococcus aureus isolate 1749 by broth microdilution assay; assay type: functional; how it was run: as §1
Staphylococcus aureus [13] = assay: Antibacterial activity against multidrug-resistant Staphylococcus aureus isolate 2919 by broth microdilution assay; assay type: functional; how it was run: as §1
Staphylococcus aureus [14] = assay: Antibacterial activity against multidrug-resistant Staphylococcus aureus isolate 3411 by broth microdilution assay; assay type: functional; how it was run: as §1
Staphylococcus aureus [15] = assay: Antibacterial activity against multidrug-resistant Staphylococcus aureus isolate 2490 by broth microdilution assay; assay type: functional; how it was run: as §1
Staphylococcus aureus [16] = assay: Antibacterial activity against multidrug-resistant Staphylococcus aureus isolate 85 by broth microdilution assay; assay type: functional; how it was run: as §1
Staphylococcus aureus [17] = assay: Antibacterial activity against multidrug-resistant Staphylococcus aureus isolate 3589 by broth microdilution assay; assay type: functional; how it was run: as §1
Staphylococcus aureus [18] = assay: Antibacterial activity against multidrug-resistant Staphylococcus aureus isolate 231 by broth microdilution assay; assay type: functional; how it was run: as §1
Staphylococcus aureus [19] = assay: Antibacterial activity against multidrug-resistant Staphylococcus aureus isolate 2973 by broth microdilution assay; assay type: functional; how it was run: as §1
Staphylococcus aureus [20] = assay: Antibacterial activity against multidrug-resistant Staphylococcus aureus isolate 1136 by broth microdilution assay; assay type: functional; how it was run: as §1
Staphylococcus aureus [21] = assay: Antibacterial activity against multidrug-resistant Staphylococcus aureus isolate 417 by broth microdilution assay; assay type: functional; how it was run: as §1
Staphylococcus aureus [22] = assay: Antibacterial activity against multidrug-resistant Staphylococcus aureus isolate 1344 by broth microdilution assay; assay type: functional; how it was run: as §1
Staphylococcus aureus [23] = assay: Antibacterial activity against multidrug-resistant Staphylococcus aureus isolate 3580 by broth microdilution assay; assay type: functional; how it was run: as §1
Staphylococcus aureus [24] = assay: Antibacterial activity against multidrug-resistant Staphylococcus aureus isolate 3332 by broth microdilution assay; assay type: functional; how it was run: as §1
Staphylococcus aureus [25] = assay: Antibacterial activity against multidrug-resistant Staphylococcus aureus isolate 1402 by broth microdilution assay; assay type: functional; how it was run: as §1
Staphylococcus aureus [26] = assay: Antibacterial activity against multidrug-resistant Staphylococcus aureus isolate 2901 by broth microdilution assay; assay type: functional; how it was run: as §1
Staphylococcus aureus [27] = assay: Antibacterial activity against multidrug-resistant Staphylococcus aureus isolate 757 by broth microdilution assay; assay type: functional; how it was run: as §1
Staphylococcus aureus [28] = assay: Antibacterial activity against multidrug-resistant Staphylococcus aureus isolate 774 by broth microdilution assay; assay type: functional; how it was run: as §1
[29] = Selective index, ratio of IC50 for mouse L929 cells to MIC for Staphylococcus aureus ATCC 29213
How it was run: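 Selectivity index calculated as L929 IC50 (μM) divided by S. aureus MIC (μM).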

L929 = assay: Cytotoxicity against mouse L929 cells by MTS assay; assay type: cell-based
How it was run: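 MTS assay on L929 mouse fibroblasts; IC50 reported as the average of three independent measurements.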

Escherichia coli = assay: Antibacterial activity against Escherichia coli ATCC 25922 by broth microdilution assay; assay type: functional
How it was run: (§2)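 Broth microdilution per CLSI guidelines; compounds dissolved in DMSO; single agents tested; growth inhibition read by eye; run in duplicate (table footnote states at least triplicates).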

Staphylococcus aureus [30] = assay: Antibacterial activity against Staphylococcus aureus ATCC 29213 by broth microdilution assay; assay type: functional; how it was run: as §2

`COc1cccc(OC)c1C(=O)N[C@@H]1C(=O)N2[C@@H]1SC(C)(C)[C@@H]2C(=O)O` [METHICILLIN] showed an MIC (Staphylococcus aureus [1]) of 1020 µg/mL (≈ 2690 µM), an MIC (Staphylococcus aureus [2]) of 128 µg/mL (≈ 336 µM) and an MIC (Staphylococcus aureus [3]) of 64 µg/mL (≈ 168 µM). It also gave an MIC (Staphylococcus aureus [4]) of 64 µg/mL (≈ 168 µM), an MIC (Staphylococcus aureus [5]) of 8 µg/mL (≈ 21 µM) and an MIC (Staphylococcus aureus [6]) of 16 µg/mL (≈ 42.1 µM). The MIC (Staphylococcus aureus [7]) was 16 µg/mL (≈ 42.1 µM), the MIC (Staphylococcus aureus [8]) was 16 µg/mL (≈ 42.1 µM) and the MIC (Staphylococcus aureus [9]) was 64 µg/mL (≈ 168 µM). The MIC (Staphylococcus aureus [10]) was 16 µg/mL (≈ 42.1 µM), the MIC (Staphylococcus aureus [11]) was 32 µg/mL (≈ 84.1 µM) and the MIC (Staphylococcus aureus [12]) was 32 µg/mL (≈ 84.1 µM). It also gave an MIC (Staphylococcus aureus [13]) of 32 µg/mL (≈ 84.1 µM), an MIC (Staphylococcus aureus [14]) of 128 µg/mL (≈ 336 µM) and an MIC (Staphylococcus aureus [15]) of 1020 µg/mL (≈ 2690 µM). It also gave an MIC (Staphylococcus aureus [16]) of 8 µg/mL (≈ 21 µM), an MIC (Staphylococcus aureus [17]) of 256 µg/mL (≈ 673 µM) and an MIC (Staphylococcus aureus [18]) of 1020 µg/mL (≈ 2690 µM). For the same molecule, the MIC (Staphylococcus aureus [19]) was 16 µg/mL (≈ 42.1 µM), the MIC (Staphylococcus aureus [20]) was 64 µg/mL (≈ 168 µM) and the MIC (Staphylococcus aureus [21]) was 1020 µg/mL (≈ 2690 µM). For the same molecule, the MIC (Staphylococcus aureus [22]) was 256 µg/mL (≈ 673 µM), the MIC (Staphylococcus aureus [23]) was 16 µg/mL (≈ 42.1 µM) and the MIC (Staphylococcus aureus [24]) was 128 µg/mL (≈ 336 µM). It also gave an MIC (Staphylococcus aureus [25]) of 32 µg/mL (≈ 84.1 µM), an MIC (Staphylococcus aureus [26]) of 256 µg/mL (≈ 673 µM) and an MIC (Staphylococcus aureus [27]) of 64 µg/mL (≈ 168 µM). The MIC (Staphylococcus aureus [28]) was 16 µg/mL (≈ 42.1 µM).
With `CCCCCOc1cccc(CNc2ccc(F)c(C(N)=O)c2F)c1` the “Selectivity Index” value [29] was 2, the IC50 (L929) was 87 µM and the MIC (Escherichia coli) was greater than 64 µg/mL. The MIC (Staphylococcus aureus [30]) was 50 µM (≈ 17.4 µg/mL).
Work on `CC1(C)S[C@@H]2[C@H](NC(=O)[C@H](N)c3ccc(O)cc3)C(=O)N2[C@H]1C(=O)O` [AMOXICILLIN] yielded an MIC (Staphylococcus aureus [1]) of 128 µg/mL (≈ 350 µM), an MIC (Staphylococcus aureus [2]) of 256 µg/mL (≈ 701 µM) and an MIC (Staphylococcus aureus [3]) of 8 µg/mL (≈ 21.9 µM). For the same molecule, the MIC (Staphylococcus aureus [4]) was 256 µg/mL (≈ 701 µM), the MIC (Staphylococcus aureus [5]) was 2 µg/mL (≈ 5.47 µM) and the MIC (Staphylococcus aureus [6]) was 512 µg/mL (≈ 1400 µM). The MIC (Staphylococcus aureus [7]) was 256 µg/mL (≈ 701 µM), the MIC (Staphylococcus aureus [8]) was 512 µg/mL (≈ 1400 µM) and the MIC (Staphylococcus aureus [9]) was 64 µg/mL (≈ 175 µM). For the same molecule, the MIC (Staphylococcus aureus [10]) was 32 µg/mL (≈ 87.6 µM), the MIC (Staphylococcus aureus [11]) was 512 µg/mL (≈ 1400 µM) and the MIC (Staphylococcus aureus [12]) was 64 µg/mL (≈ 175 µM). It also gave an MIC (Staphylococcus aureus [13]) of 1020 µg/mL (≈ 2800 µM), an MIC (Staphylococcus aureus [14]) of 256 µg/mL (≈ 701 µM) and an MIC (Staphylococcus aureus [15]) of 128 µg/mL (≈ 350 µM). For the same molecule, the MIC (Staphylococcus aureus [16]) was 256 µg/mL (≈ 701 µM), the MIC (Staphylococcus aureus [17]) was 128 µg/mL (≈ 350 µM) and the MIC (Staphylococcus aureus [18]) was 256 µg/mL (≈ 701 µM). The MIC (Staphylococcus aureus [19]) was 512 µg/mL (≈ 1400 µM), the MIC (Staphylococcus aureus [20]) was 512 µg/mL (≈ 1400 µM) and the MIC (Staphylococcus aureus [21]) was 512 µg/mL (≈ 1400 µM). The MIC (Staphylococcus aureus [22]) was 128 µg/mL (≈ 350 µM), the MIC (Staphylococcus aureus [23]) was 256 µg/mL (≈ 701 µM) and the MIC (Staphylococcus aureus [24]) was 64 µg/mL (≈ 175 µM). The MIC (Staphylococcus aureus [25]) was 256 µg/mL (≈ 701 µM), the MIC (Staphylococcus aureus [26]) was 512 µg/mL (≈ 1400 µM) and the MIC (Staphylococcus aureus [27]) was 8 µg/mL (≈ 21.9 µM). It also gave an MIC (Staphylococcus aureus [28]) of 512 µg/mL (≈ 1400 µM).
With `CCCCCCCC(C)Nc1ccc(F)c(C(N)=O)c1F` (centres undefined) the “Selectivity Index” value [29] was greater than 8, the IC50 (L929) was greater than 100 µM and the MIC (Escherichia coli) was greater than 64 µg/mL. The MIC (Staphylococcus aureus [30]) was 13 µM (≈ 3.88 µg/mL).
For `NC(=O)c1c(F)ccc(N(Cc2ccc(F)cc2)Cc2ccc(F)cc2)c1F`, the “Selectivity Index” value [29] was greater than 2, the IC50 (L929) was greater than 100 µM and the MIC (Escherichia coli) was greater than 64 µg/mL. The MIC (Staphylococcus aureus [30]) was 50 µM (≈ 19.4 µg/mL).
In the case of `CCCCCCCCN(C)c1ccc(F)c(C(N)=O)c1F`, the “Selectivity Index” value [29] is reported as 7, the IC50 (L929) is reported as 92 µM and the MIC (Escherichia coli) is reported as greater than 64 µg/mL. The MIC (Staphylococcus aureus [30]) was 13 µM (≈ 3.88 µg/mL).
In the case of `NC(=O)c1c(F)ccc(N(Cc2ccc(Cl)cc2)Cc2ccc(Cl)cc2)c1F`, the “Selectivity Index” value [29] is reported as greater than 8, the IC50 (L929) is reported as greater than 100 µM and the MIC (Escherichia coli) is reported as greater than 64 µg/mL. The MIC (Staphylococcus aureus [30]) was 13 µM (≈ 5.48 µg/mL).
For `CCCCCCCCCNc1ccc(F)c(-c2nnn[nH]2)c1F`, the “Selectivity Index” value [29] was greater than 2, the IC50 (L929) was greater than 100 µM and the MIC (Escherichia coli) was greater than 64 µg/mL. The MIC (Staphylococcus aureus [30]) was 50 µM (≈ 16.2 µg/mL).
For `CCCCCCCCCOc1ccc(F)c(C(N)=O)c1F`, the “Selectivity Index” value [29] was 29, the IC50 (L929) was 90 µM and the MIC (Escherichia coli) was greater than 64 µg/mL. For the same molecule, the MIC (Staphylococcus aureus [30]) was 3.1 µM (≈ 0.928 µg/mL).
